Results from different studies.
Protocols differ between the studies behind these lines.
Target: Histamine H1 receptor (HRH1, Homo sapiens, UniProt P35367)

CC(C)N1CCC[C@H]1CNC(=O)c1cn(C2CCCC2)c(=O)c2c1c1ccccc1n2C — inhibition (ligand displacement; radioligand; 10 µM): 22%
N#CC1(c2ccccn2)CCN(Cc2cc(C(=O)O)c(=O)n3ccccc23)CC1 — inhibition (cell-free assay; 10 µM): 28.4%
Clc1ccc2c(C3CCN(CCc4c[nH]c5ccccc45)CC3)c[nH]c2c1 — inhibition (ligand displacement; radioligand; 10 µM): 100%
COc1ccc(C(=O)NCc2cc(C(C)C)no2)cc1OC1CCN(C)CC1 — inhibition (ligand displacement; radioligand; 10 µM): 37%
COCc1c(-c2cc3cc(C)cc(OC)c3s2)c2c(N)ncnn2c1CN1CCNC(=O)C1 — inhibition (ligand displacement; radioligand; 10 µM): 26%
Nc1ncc(-c2nc(N3CCOCC3)nc(N3CCOCC3)n2)c(C(F)F)n1 — remaining signal (cell-free assay; radioligand; 10 µM): 99.1%
C[C@H](C(=O)N[C@H]1COc2ccccc2[C@@H]1S(C)(=O)=O)c1ccc(F)cc1 — inhibition (cell-free assay; 10 µM): -5%
COc1ccc(S(=O)(=O)N2CCCCC2)cc1C — inhibition (ligand displacement; radioligand; 10 µM): < 30%
c1ccc(C(NCCNC(c2ccccc2)c2ccccc2)c2ccccc2)cc1 — inhibition (cell-free assay; 10 µM): 81%
Cc1c(N2CCNCC2)nc2ccc(Br)cc2c1C(=O)NC[C@H](CCC(=O)O)c1ccccc1Cl — inhibition (ligand displacement; 10 µM): 17.5%
CN1CCC(C(c2ccccc2)c2ccccc2)CC1 — kon (binding): 3.33e+06 M⁻¹ s⁻¹
CC(Cc1ccccc1)NCCn1cnc2c1c(=O)n(C)c(=O)n2C (stereo not shown) — inhibition (ligand displacement; radioligand; 10 µM): 12%
CCN(CC)CCCC[C@H](NC(=O)[C@H](CC(C)C)NC(=O)[C@H](C)NC(=O)[C@H](Cc1ccccc1)NC(=O)c1ccc(C(C)(C)C)cc1)C(=O)N[C@@H](CO)C(=O)OC — inhibition (ligand displacement; radioligand; 10 µM): -6%
